Activity calls are given as the source filed them. No cut-off for these calls is given here.
Tests used:
K562 = assay: Antiproliferative activity against human K562 cells after 72 hrs by CellTiter-Glo luminescent cell viability assay; assay type: functional, cell-based; settings: K562, 72 h
How it was run: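 Cells in exponential growth exposed to a range of inhibitor concentrations for 72 h. CellTiter-Glo reagent added, mixed 2 min to lyse cells, luminescence read 10 min later. IC50 derived from the concentration–response. Replicates n ≥ 2, mean shown.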

HCT-116 [1] = assay: Antitumor activity against human HCT116 cells xenografted in CD1 nude mouse assessed as reduced tumor volume 150 mg/kg, po administered for 5 days/week for 17 days; assay type: functional
How it was run: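 Female CD-1 nude mice bearing subcutaneous flank HCT-116 tumours (5 × 10⁶ cells injected). Dosing began at about 100 mm³ tumour volume. Given orally at 35–150 mg/kg in water with 5% DMSO and 9.5% encapsin, 5 days/week for 17 days. Tumour volume tracked against vehicle controls. T/C = mean relative tumour volume treated / control.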

[2] = target: T1, Protein deacetylase HDAC6 (Homo sapiens, UniProt Q9UBN7); assay: Inhibition of HDAC6 using carboxyfluorescein-labeled peptide as substrate after 17 hrs by fluorescence assay
T1 sequence (Q9UBN7 whole entry): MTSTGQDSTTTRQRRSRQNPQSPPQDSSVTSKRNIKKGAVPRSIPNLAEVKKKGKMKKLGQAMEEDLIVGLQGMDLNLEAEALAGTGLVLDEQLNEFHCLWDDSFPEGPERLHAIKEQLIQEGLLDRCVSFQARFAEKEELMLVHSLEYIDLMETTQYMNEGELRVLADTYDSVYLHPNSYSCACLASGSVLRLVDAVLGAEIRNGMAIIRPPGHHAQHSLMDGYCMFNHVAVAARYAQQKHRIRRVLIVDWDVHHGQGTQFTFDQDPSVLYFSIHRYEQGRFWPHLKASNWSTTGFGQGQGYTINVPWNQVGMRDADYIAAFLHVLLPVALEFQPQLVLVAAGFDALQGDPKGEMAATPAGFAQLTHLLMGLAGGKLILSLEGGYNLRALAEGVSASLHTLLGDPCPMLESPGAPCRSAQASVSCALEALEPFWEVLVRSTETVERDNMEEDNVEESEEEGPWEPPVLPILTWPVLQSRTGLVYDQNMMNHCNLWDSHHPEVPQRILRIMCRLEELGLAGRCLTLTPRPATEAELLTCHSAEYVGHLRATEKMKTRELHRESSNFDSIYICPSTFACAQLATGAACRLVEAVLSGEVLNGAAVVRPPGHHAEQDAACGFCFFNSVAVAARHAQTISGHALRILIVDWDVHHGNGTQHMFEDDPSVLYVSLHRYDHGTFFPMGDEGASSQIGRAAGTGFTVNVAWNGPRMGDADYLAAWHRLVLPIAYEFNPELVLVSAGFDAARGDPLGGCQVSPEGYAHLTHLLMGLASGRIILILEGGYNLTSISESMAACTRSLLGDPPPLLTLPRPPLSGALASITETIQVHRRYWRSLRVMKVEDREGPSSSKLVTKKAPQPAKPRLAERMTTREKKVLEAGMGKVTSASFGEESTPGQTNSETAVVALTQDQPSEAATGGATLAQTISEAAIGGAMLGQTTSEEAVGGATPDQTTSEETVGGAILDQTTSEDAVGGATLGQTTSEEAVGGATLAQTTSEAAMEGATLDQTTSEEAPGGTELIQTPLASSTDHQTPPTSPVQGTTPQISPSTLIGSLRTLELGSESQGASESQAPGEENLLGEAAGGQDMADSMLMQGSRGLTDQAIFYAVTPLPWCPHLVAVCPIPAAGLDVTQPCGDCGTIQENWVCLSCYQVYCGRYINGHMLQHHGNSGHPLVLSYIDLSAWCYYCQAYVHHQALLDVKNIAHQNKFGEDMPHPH
How it was run: (§1)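 Purified HDAC isoforms incubated with compound and 1 μM carboxyfluorescein-labelled peptide for 17 h at 25 °C. Reaction stopped with HEPES/0.08% SDS. Substrate and product separated electrophoretically and read by fluorescence. Run in duplicate. IC50 from 12-point curves by nonlinear regression.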

HCT-116 [3] = assay: Cell cycle arrest in human HCT116 cells assessed as accumulation at G0/G1 phase at 1 to 3 uM after 24 hrs by flow cytometry; assay type: functional, cell-based; settings: in the assay text read “G2/M phase” for “G0/G1 phase”
How it was run: (§2)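 HCT-116 cells treated for 24 h at several concentrations. Harvested, fixed in 70% ethanol at -20 °C, RNase treated (1 mg/mL), stained with propidium iodide. DNA content measured by flow cytometry to give phase distribution, including the subG1 population.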

Histone deacetylase 8 = target: T2, Histone deacetylase 8 (Homo sapiens, UniProt Q9BY41); assay: Inhibition of HDAC8 using carboxyfluorescein-labeled peptide as substrate after 17 hrs by fluorescence assay; how it was run: as §1
T2 sequence (Q9BY41 whole entry): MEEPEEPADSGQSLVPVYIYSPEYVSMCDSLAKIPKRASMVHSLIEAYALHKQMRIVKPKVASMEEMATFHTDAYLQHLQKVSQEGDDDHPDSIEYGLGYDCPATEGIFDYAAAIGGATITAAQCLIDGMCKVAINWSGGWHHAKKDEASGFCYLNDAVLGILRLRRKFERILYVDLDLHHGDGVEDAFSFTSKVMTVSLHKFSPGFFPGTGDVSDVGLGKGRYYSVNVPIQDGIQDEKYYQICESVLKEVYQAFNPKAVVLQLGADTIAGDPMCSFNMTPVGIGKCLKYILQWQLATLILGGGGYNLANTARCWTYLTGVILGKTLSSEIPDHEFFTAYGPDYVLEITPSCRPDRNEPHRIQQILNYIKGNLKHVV

Mus musculus = species: Mus musculus; assay: Hepatic blood flow in mouse; assay type: ADME, organism-based, Liver
[4] = Tmax in mouse; assay type: ADME, organism-based; settings: in vivo
Histone deacetylase 3 = Histone deacetylase 3 (Homo sapiens, UniProt O15379); assay: Inhibition of HDAC3 using carboxyfluorescein-labeled peptide as substrate after 17 hrs by fluorescence assay; how it was run: as §1
Histone deacetylase 3, sequence (O15379 whole entry): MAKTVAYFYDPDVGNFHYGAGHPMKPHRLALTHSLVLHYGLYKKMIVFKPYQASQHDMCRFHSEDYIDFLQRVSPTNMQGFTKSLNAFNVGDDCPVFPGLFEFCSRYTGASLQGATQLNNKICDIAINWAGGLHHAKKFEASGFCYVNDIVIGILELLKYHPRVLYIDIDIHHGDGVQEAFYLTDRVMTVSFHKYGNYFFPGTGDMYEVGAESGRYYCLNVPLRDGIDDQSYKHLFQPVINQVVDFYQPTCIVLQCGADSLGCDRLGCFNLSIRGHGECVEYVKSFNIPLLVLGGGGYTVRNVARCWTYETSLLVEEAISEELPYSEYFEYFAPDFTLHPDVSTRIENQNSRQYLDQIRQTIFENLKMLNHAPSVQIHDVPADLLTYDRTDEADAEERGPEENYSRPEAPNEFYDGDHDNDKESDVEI

[5] = AUC (0 to infinity) in CD1 mouse at 15 mg/kg, po; assay type: ADME, organism-based; design: time infinity, dose 15 mg/kg, route oral; settings: plasma
How it was run: (§3)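 Single dose to male CD-1 mice, either iv at 5 mg/kg or oral at 15 mg/kg. Plasma pharmacokinetic parameters were calculated from these dosings.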

HCT-116 [6] = assay: Cell cycle arrest in human HCT116 cells assessed as accumulation at subG1 phase after 24 hrs by flow cytometry; assay type: functional, cell-based; how it was run: as §2
[7] = target: Histone deacetylase (Homo sapiens) (UniProt Q13547+O15379+Q9UBN7+Q92769+Q9UQL6+Q8WUI4+Q9BY41+Q96DB2+P56524+Q9UKV0+Q969S8); settings: HCT-116, 100 uM
[8] = Tmax in CD1 mouse at 5 mg/kg, iv and 15 mg/kg, po; assay type: ADME, organism-based; settings: in vivo; how it was run: as §3
[9] = Elimination half life in CD1 mouse at 5 mg/kg, iv and 15 mg/kg, po; assay type: ADME, organism-based; settings: in vivo, read-out: beta t1/2 (converted); how it was run: as §3
HCT-116 [10] = assay: Cell cycle arrest in human HCT116 cells assessed as accumulation at G2M phase at 1 to 3 uM after 24 hrs by flow cytometry; assay type: functional, cell-based; how it was run: as §2
HCT-116 [11] = assay: Cell cycle arrest in human HCT116 cells assessed as decrease in S phase cells at 0.3 uM after 24 hrs by flow cytometry; assay type: functional, cell-based; how it was run: as §2
[12] = Cmax in CD1 mouse at 15 mg/kg, po; assay type: ADME, organism-based; design: dose 15 mg/kg, route oral; settings: in vivo; how it was run: as §3

SMILES: O=C(/C=C/c1ccc2c(c1)C(=O)CC1(CCN(Cc3ccccc3)CC1)O2)NO
- IC50 (K562): 399 nM
- T/C (HCT-116 [1]): 0.3
- IC50 [2]: 25.7 nM
- Activity (HCT-116 [3]): Active
- IC50 (Histone deacetylase 8): 1760 nM
- QH (Mus musculus): 90 mL/min/kg
- Tmax [4]: 15 min
- IC50 (Histone deacetylase 3): 9.4 nM
- AUC(0-inf) [5]: 800 ng·h/mL
- Activity (HCT-116 [6]): Dose-dependent effect
- inhibition [7]: Active
- Tmax [8]: 15 min
- half-life [9]: 504 min
- Activity (HCT-116 [10]): Active
- Activity (HCT-116 [11]): Active
- Cmax [12]: 823 nM

Source: ChEMBL document CHEMBL1938288, “Discovery, synthesis, and pharmacological evaluation of spiropiperidine hydroxamic acid based derivatives as structurally novel histone deacetylase (HDAC) inhibitors” (J Med Chem, 2011)
